Key:
MS2 coat protein [1] = assay: apparent Kd, MS2 coat protein; higher = weaker binding; RNA-MaP array
How it was run: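 RNA designs were transcribed from sequenced DNA templates on an Illumina sequencing chip and then incubated at room temperature with fluorescently labeled MS2 coat protein at 1.5 nM to 3 μM, with or without input ligand, in Tris-HCl pH 7.5 buffer containing KCl, MgCl2, BSA, DTT, tRNA and Tween20. Incubation lasted 0.8–1.5 h at the lowest protein concentrations and 10–20 min at the highest. Apparent Kd is the median of binding-curve fits made for each cluster. Designs measured on fewer than 10 clusters were excluded.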

MS2 coat protein [2] = assay: apparent Kd, MS2 coat protein; higher = weaker binding; RNA-MaP array; FMN 200 µM where present
How it was run: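 Green signal was scaled to red-channel RNA signal and control-cluster median Fmax, and the apparent Kd was taken as the median of filtered per-cluster binding-curve fits. The binding series used SNAP-549-labelled MS2 coat protein from 0.7 or 1.5 nM, doubling to 3 µM, on designs transcribed by stalled E. coli RNA polymerase on Illumina sequencing-chip clusters. Each series ran without and then with constant ligand in 100 mM Tris-HCl pH 7.5, 80 mM KCl, 4 mM MgCl2, BSA, DTT, yeast tRNA and Tween-20.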

[3] = designed as: ON switch for flavin mononucleotide, no ligand
[4] = ligand present: flavin mononucleotide, designed as: ON switch for flavin mononucleotide
[5] = designed as: OFF switch for flavin mononucleotide, no ligand
[6] = ligand present: flavin mononucleotide, designed as: OFF switch for flavin mononucleotide

| Sequence | apparent Kd (MS2 coat protein [2]; [5]) [µM] | apparent Kd (MS2 coat protein [2]; [6]) [µM] | also measured |
| --- | --- | --- | --- |
| CCAUGGAGGACUGAGGAUAUUCGCAUAAGCACAUGAGGAUCACCCAUGUCAGAAAUAAAUCUCUAGAAGAAGGCAGCGCUAAGACA | – | – | apparent Kd (MS2 coat protein [1]; [3]): 0.0129 µM; apparent Kd (MS2 coat protein [1]; [4]): 0.0132 µM |
| CGGCUCAUAAUGGAUACCAGUCCAGCAUAGAAACCUUGACACAUGAGGAUCACCCAUGUUGACCCUUGGCAGCCAUUGAUCAUAC | – | – | apparent Kd (MS2 coat protein [1]; designed as: OFF switch for theophylline, no ligand): 0.0224 µM; apparent Kd (MS2 coat protein [1]; ligand present: theophylline, designed as: OFF switch for theophylline): 0.133 µM |
| AGAUCCUAAGUAAGGAUAUACCUCGCACACAAGUCGUAGAAGGUACAUGAGGAUCACCCAUGUAGGAAAGUACU | – | – | apparent Kd (MS2 coat protein [1]; [5]): 0.0124 µM; apparent Kd (MS2 coat protein [1]; [6]): 0.0153 µM |
| AUCACAACCAAGAAGGGUCAGAUAACUCGAGAGACAGGAUAUUGAACAACAUAGUCAACAUGAGGAUCACCCAUGUAAAAUAAA | – | – | apparent Kd (MS2 coat protein [1]; [3]): 0.054 µM; apparent Kd (MS2 coat protein [1]; [4]): 0.0242 µM |
| UCACGGGAUUGAGGAUAUAUAUGAAUUUUUUUUAUAGAAGGCAAAAUGUUAGAUUAUUCACUAUACAUGAGGAUCACCCAUGUU | 0.0269 | 0.0242 | – |
| GCACUGGAUGUAGGAUAUCAGGACGAUAAGUCCUGAGAAGGACAUGAGGAUCACCCAUGUAACCUCUAACCAGUGCAUAAUAUA | 0.0126 | 0.0232 | – |
| GGAUGACAAAGUCAUCCUCAACGGACAUGAGGAUCACCCAUGUAGGAUAUGCUACUCAAAGAGUAGCAGAAGGACAUGUGUCUU | 0.0373 | 0.241 | – |
| AACGUCGAAGGAUAUACAUGAGGAUCACCCAUGUGGGACCUGUAGUCUCACCCAUCGUGUAGAAGGUUGAGGCA | 0.0322 | 0.0297 | – |
| UUCCUCAUAACAUGAGGAUCACCCAUGUAUUAUUUGAUAACUGAGGAUAUACUUUUAAUGUUUAUGUAGAAGGCAGAUACAGUU | 0.0894 | 0.138 | – |
| UUAUUUUGUCAAGGAUAUGUAUUAUUGAUUUGAAAACAUGAGGAUCACCCAUGUAUAUGGUGGGAACAGAAGGUGAAUGGUGAA | 0.194 | 0.215 | – |
| AAUCUAUUUAUGGGAUUACAAUAUGAGGAUAUCAUUCAUCUAUACAUGAGGAUCACCCAUGUUACUGAGAAGGCAUAUAUAAUA | – | – | apparent Kd (MS2 coat protein [2]; [3]): 0.0141 µM; apparent Kd (MS2 coat protein [2]; [4]): 0.00985 µM |
| UGAUAACAUGUAGGAUAUCCAGCAUUGACCAUCGGAGAAGGACAUGAGGAUCACCCAUGUACCGAUACAAUGGGAUAACGGAAU | 0.0157 | 0.0177 | – |
| CAUGUACGUGAGGAUAUGGUGGCGACGAGCCGGCUAGAAGGCACAACAUGAGGAUCACCCAUGUCUUGGAUCUA | 0.114 | 0.374 | – |
| ACAGAUCCUGACAUGAGGAUCACCCAUGUUAGAUUGUUAUGUCAGGAUAUUAUCUGGCAACCAGAUGAGAAGGGACGAUCUGUG | – | – | apparent Kd (MS2 coat protein [2]; [3]): 0.24 µM; apparent Kd (MS2 coat protein [2]; [4]): 0.0155 µM |
| UUAUUUAGGUAGGAUAUCGAUACCAAUCCCUAUCGAGAAGGGUCUACAUGAGGAUCACCCAUGUUAGCAUGUUU | 0.0201 | 0.0211 | – |
| GAUGGAGAGCAGGAUAUCUUGGGUAAGCAUCAUAGAGAAGGGCUCACAUGAGGAUCACCCAUGUGGUCCAAGAA | 0.0142 | 0.056 | – |
| AUCAGCUCGUCAGGAUAUACGUCACUGCGGCAGCAGUGUGGUAAGAUCACAUGAGGAUCACCCAUGUAGAAGGGACGAGCUGAU | 0.0131 | 0.26 | – |
| UGUUACUAGGGAGGAUAUGGGAAGAUACAUGAGGAUCACCCAUGUUUAAGAAUGCCGAGAGGCAACUAGAAGGCCCUAGUACCU | – | – | apparent Kd (MS2 coat protein [2]; [3]): 0.354 µM; apparent Kd (MS2 coat protein [2]; [4]): 0.0231 µM |
| CCAUGACAAAGUCAUGGAUAACGAACAUGAGGAUCACCCAUGUAGGAUAUGCUACUCAAAGAGUAGCAGAAGGACAUGUGCCUU | 0.0361 | 0.263 | – |
| UCGGCGCGAGGAUAUACGGUUGCUUUUUAGGGUCGUGGCGUACAUGAGGAUCACCCAUGUAGAAGGCGCGCCGC | 0.0161 | 0.0302 | – |
| UGUCGGAGCAGAGGAUAUUACAUGAGGAUCACCCAUGUAUGUACCAAUAGCUGGAAACAGCAAUGUAAGAAGGCUGCUCCGACA | 0.006 | 0.0247 | – |
| UUUAUGUCAGGAUAUGAGUAGUAGAACAAUAGUACUACUACUCAGAAGGGACAUGAGGAUCACCCAUGUUCUUC | 0.0167 | 0.0466 | – |
| GCCAUGCUGGUGACGGAUAACACAUGAGGAUCACCCAUGUACAGAAGGCGGAAUUAGCGUAGGACCGAGGAUAUGUGCGUGAGG | 0.0308 | 0.0423 | – |
